# Measurements reported in ChEMBL document CHEMBL1148612, “Rapid synthesis of triazole-modified resveratrol analogues via click chemistry” (J Med Chem, 2006).
# pIC50: −log10 of the molar value.
# Tested on: RBL-2H3
# Experiment: Cytotoxicity against basophilic leukemia RBL 2H3 cell line by MTT assay at 100 uM
# Assay type: functional, Rattus norvegicus
# Settings: not given
# Method in brief: (§1)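 Cells were exposed to compound at 100 µM for 48 h. Values are % viability relative to untreated control cells, given as mean ± SEM of four determinations.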
row,SMILES,Activity
1,COc1ccc(-n2cc(-c3cc(OC)cc(OC)c3)nn2)cc1,116%
2,COc1ccc(-c2cn(-c3cc(O)cc(O)c3)nn2)cc1,99.6%
3,Oc1ccc(-c2cn(-c3cc(O)cc(O)c3)nn2)cc1,110%
4,Oc1ccc(/C=C/c2cc(O)cc(O)c2)cc1 [RESVERATROL],52.1%
5,COc1ccc(-c2cn(-c3cc(OC)cc(OC)c3)nn2)cc1,113%
6,Oc1ccc(-n2cc(-c3cc(O)cc(O)c3)nn2)cc1,114%

# Tested on: MDA-MB-231
# Experiment: Cytotoxicity against breast cancer MDA-MB-231 cell line by MTT assay at 100 uM
# Assay type: functional, Homo sapiens
# Settings: not given
# Method in brief: as §1
row,SMILES,Activity
1,COc1ccc(-n2cc(-c3cc(OC)cc(OC)c3)nn2)cc1,93.2%
2,COc1ccc(-c2cn(-c3cc(O)cc(O)c3)nn2)cc1,72.2%
3,Oc1ccc(-c2cn(-c3cc(O)cc(O)c3)nn2)cc1,97%
4,Oc1ccc(/C=C/c2cc(O)cc(O)c2)cc1 [RESVERATROL],67.9%
5,COc1ccc(-c2cn(-c3cc(OC)cc(OC)c3)nn2)cc1,99.3%
6,Oc1ccc(-n2cc(-c3cc(O)cc(O)c3)nn2)cc1,95.5%

# Tested on: SH-SY5Y
# Experiment: Cytotoxicity against neuroblastoma SHSY5Y cell line by MTT assay at 100 uM
# Assay type: functional, Homo sapiens
# Settings: not given
# Method in brief: as §1
row,SMILES,Activity
1,COc1ccc(-n2cc(-c3cc(OC)cc(OC)c3)nn2)cc1,78.6%
2,COc1ccc(-c2cn(-c3cc(O)cc(O)c3)nn2)cc1,62.2%
3,Oc1ccc(-c2cn(-c3cc(O)cc(O)c3)nn2)cc1,93.4%
4,Oc1ccc(/C=C/c2cc(O)cc(O)c2)cc1 [RESVERATROL],33.5%
5,COc1ccc(-c2cn(-c3cc(OC)cc(OC)c3)nn2)cc1,85.9%
6,Oc1ccc(-n2cc(-c3cc(O)cc(O)c3)nn2)cc1,86.6%

# Tested on: FG2
# Experiment: Cytotoxicity against human pancreatic carcinoma FG2 cell line by MTT assay at 100 uM
# Assay type: functional
# Settings: not given
# Method in brief: as §1
row,SMILES,Activity
1,COc1ccc(-n2cc(-c3cc(OC)cc(OC)c3)nn2)cc1,88.2%
2,COc1ccc(-c2cn(-c3cc(O)cc(O)c3)nn2)cc1,83.7%
3,Oc1ccc(-c2cn(-c3cc(O)cc(O)c3)nn2)cc1,93.7%
4,Oc1ccc(/C=C/c2cc(O)cc(O)c2)cc1 [RESVERATROL],42.2%
5,COc1ccc(-c2cn(-c3cc(OC)cc(OC)c3)nn2)cc1,100.8%
6,Oc1ccc(-n2cc(-c3cc(O)cc(O)c3)nn2)cc1,91.9%

# Tested on: MDA-MB-231
# Experiment: Cytotoxicity against breast cancer MDA-MB-231 cell line by MTT assay
# Assay type: functional, cell-based
# Settings: Homo sapiens
# Method in brief: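 MDA-MB-231 cells were screened by MTT in an automated format across decreasing compound concentrations. Viability was expressed as % of untreated control, with 70% of control as the arbitrary cutoff for reduced viability at 10 µM. IC50 values are approximate and were assigned to concentration ranges.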
row,SMILES,pIC50
1,COc1ccc(-n2cc(-c3cc(O)cc(O)c3)nn2)cc1O,< 5.00
2,COc1cc(-c2cn(-c3ccc(OC(F)(F)F)cc3)nn2)ccc1O,5.00
3,COc1ccc(-n2cc(-c3cc(OC)c(OC)c(OC)c3)nn2)c(OC)c1,< 5.00
4,COc1ccc(-n2cc(-c3cc(O)cc(O)c3)nn2)cc1OC,< 5.00
5,COc1ccc(-c2cn(-c3ccc(Oc4ccccc4)cc3)nn2)cc1OC,5.00
6,COc1cc(OC)cc(-n2cc(-c3cc(O)cc(O)c3)nn2)c1,< 5.00
7,COc1cc(OC)cc(-c2cn(-c3ccc4c(c3)OCO4)nn2)c1,< 5.00
8,COc1cc(OC)cc(-n2cc(-c3ccc(O)c(OC)c3)nn2)c1,5.00
9,COc1cc(OC)cc(-c2cn(-c3ccc(OC)c(O)c3)nn2)c1,< 5.00
10,COc1cc(-c2cn(-c3c(O)c(F)cc(F)c3F)nn2)ccc1O,5.00
11,COc1ccc(-c2cn(-c3ccc(Oc4ccccc4)cc3)nn2)cc1,< 7.00
12,COc1ccc(-c2cn(-c3ccc(N)cc3)nn2)cc1O,< 5.00
13,Oc1cc(O)cc(-c2cn(-c3ccc4c(c3)OCO4)nn2)c1,< 6.00
14,COc1ccc(-c2cn(-c3ccc(OC)c(O)c3)nn2)cc1O,< 5.00
15,COc1cc(OC)cc(-n2cc(-c3ccc(OC)c(OC)c3)nn2)c1,< 6.00
16,COc1ccc(-n2cc(-c3ccc(N)cc3)nn2)cc1O,< 5.00
17,COc1ccc(-n2cc(-c3ccc(O)c(OC)c3)nn2)cc1,< 5.00
18,COc1cc(OC)cc(-n2cc(-c3ccc(N)cc3)nn2)c1,< 5.00
19,COc1ccc(-n2cc(-c3ccc(OC)c(OC)c3)nn2)cc1O,< 6.00
20,COc1ccc(-n2cc(-c3ccc(N)cc3)nn2)cc1OC,< 5.00
21,COc1cc(OC)cc(-c2cn(-c3cc(OC)c(OC)c(OC)c3)nn2)c1,< 5.00
22,COc1ccc(-n2cc(-c3ccc(N)cc3)nn2)c(OC)c1,< 5.00
23,COc1cc(-c2cn(-c3ccc(OC(F)(F)F)cc3)nn2)cc(OC)c1OC,< 5.00
24,COc1cc(-n2cc(-c3cc(O)cc(O)c3)nn2)cc(OC)c1OC,< 5.00

row,SMILES,pIC50
1,COc1cc(OC)cc(-c2cn(-c3ccc(OC(F)(F)F)cc3)nn2)c1,< 6.00
2,Oc1cc(O)cc(-c2cn(-c3ccc(Oc4ccccc4)cc3)nn2)c1,< 5.00
3,COc1cc(OC)cc(-c2cn(-c3c(O)c(F)cc(F)c3F)nn2)c1,< 5.00
4,COc1cc(-c2cn(-c3ccc(Oc4ccccc4)cc3)nn2)cc(OC)c1OC,5.00
5,COc1cc(-c2cn(-c3cc(OC)c(OC)c(OC)c3)nn2)ccc1O,< 5.00
6,COc1ccc(-c2cn(-c3ccc4c(c3)OCO4)nn2)cc1,6.00
7,COc1ccc(-n2cc(-c3ccc(O)c(OC)c3)nn2)cc1O,< 5.00
8,COc1ccc(-c2cn(-c3c(O)c(F)cc(F)c3F)nn2)cc1O,< 5.00
9,COc1ccc(-n2cc(-c3cc(OC)c(OC)c(OC)c3)nn2)cc1O,5.00
10,COc1cc(OC)cc(-n2cc(-c3ccc(OC)c(O)c3)nn2)c1,< 5.00
11,COc1cc(OC)cc(-c2cn(-c3ccc(Oc4ccccc4)cc3)nn2)c1,< 5.00
12,COc1ccc(-c2cn(-c3ccc4c(c3)OCO4)nn2)cc1O,< 5.00
13,COc1ccc(-n2cc(-c3cc(O)cc(O)c3)nn2)cc1,< 5.00
14,COc1ccc(-c2cn(-c3ccc(OC)cc3OC)nn2)cc1,< 5.00
15,COc1ccc(-c2cn(-c3c(O)c(F)cc(F)c3F)nn2)cc1,< 6.00
16,COc1ccc(-c2cn(-c3ccc(OC)c(O)c3)nn2)cc1,< 7.00
17,COc1ccc(-c2cn(-c3ccc(OC(F)(F)F)cc3)nn2)cc1O,< 5.00
18,COc1ccc(-c2cn(-c3ccc(OC(F)(F)F)cc3)nn2)cc1,6.00
19,COc1ccc(-n2cc(-c3ccc(OC)c(O)c3)nn2)c(OC)c1,< 5.00
20,COc1ccc(-n2cc(-c3ccc(N)cc3)nn2)cc1,< 7.00
21,COc1ccc(-n2cc(-c3ccc(OC)c(OC)c3)nn2)cc1,< 7.00
22,COc1ccc(-c2cn(-c3ccc4c(c3)OCO4)nn2)cc1OC,5.00
23,COc1cc(OC)cc(-c2cn(-c3ccc(OC)c(OC)c3)nn2)c1,5.00
24,COc1ccc(-c2cn(-c3ccc(Oc4ccccc4)cc3)nn2)cc1O,< 5.00

row,SMILES,pIC50
1,COc1cc(-n2cc(-c3ccc(N)cc3)nn2)cc(OC)c1OC,< 5.00
2,COc1ccc(-n2cc(-c3cc(OC)c(OC)c(OC)c3)nn2)cc1,< 5.00
3,COc1cc(OC)cc(-n2cc(-c3cc(OC)c(OC)c(OC)c3)nn2)c1,< 6.00
4,COc1ccc(-c2cn(-c3ccc(OC)cc3)nn2)cc1,< 7.00
5,COc1ccc(-n2cc(-c3cc(O)cc(O)c3)nn2)c(OC)c1,5.00
6,COc1ccc(-c2cn(-c3ccc(N)cc3)nn2)cc1,< 7.00
7,Nc1ccc(-c2cn(-c3ccc4c(c3)OCO4)nn2)cc1,< 5.00
8,COc1ccc(-c2cn(-c3ccc(OC)c(OC)c3)nn2)cc1O,< 7.00
9,COc1cc(-c2cn(-c3ccc4c(c3)OCO4)nn2)ccc1O,< 5.00
10,Oc1cc(O)cc(-c2cn(-c3ccc(OC(F)(F)F)cc3)nn2)c1,< 5.00
11,COc1cc(-c2cn(-c3ccc4c(c3)OCO4)nn2)cc(OC)c1OC,5.00
12,COc1ccc(-c2cn(-c3cc(OC)c(OC)c(OC)c3)nn2)cc1O,< 5.00
13,COc1ccc(-n2cc(-c3ccc(OC)c(O)c3)nn2)cc1,< 5.00
14,COc1ccc(-c2cn(-c3ccc(OC)c(OC)c3)nn2)cc1,< 5.00
15,Nc1ccc(-c2cn(-c3ccc(Oc4ccccc4)cc3)nn2)cc1,< 5.00
16,Nc1ccc(-c2cn(-c3c(O)c(F)cc(F)c3F)nn2)cc1,< 5.00
17,COc1ccc(-c2cn(-c3ccc(OC(F)(F)F)cc3)nn2)cc1OC,< 6.00
18,Nc1ccc(-c2cn(-c3ccc(OC(F)(F)F)cc3)nn2)cc1,< 8.00
19,COc1ccc(-c2cn(-c3cc(OC)c(OC)c(OC)c3)nn2)cc1,< 5.00
20,COc1cc(OC)cc(-c2cn(-c3ccc(OC)cc3OC)nn2)c1,< 5.00
21,COc1cc(-c2cn(-c3cc(OC)c(OC)c(OC)c3)nn2)cc(OC)c1OC,< 5.00
22,COc1cc(OC)cc(-c2cn(-c3cc(OC)cc(OC)c3)nn2)c1,< 5.00
